The source of these data is ChEMBL document CHEMBL1137338, “Effects of substitution on 9-(3-bromo-4-fluorophenyl)-5,9-dihydro-3H,4H-2,6-dioxa-4- azacyclopenta[b]naphthalene-1,8-dione, a dihydropyridine ATP-sensitive potassium channel opener” (J Med Chem, 2006).

Bounds are passed on as bounds.

For the assay, the target named is Sulfonylurea receptor 2, Kir6.2 (Homo sapiens, UniProt O60706+Q14654). The experiment in a line: Ability to open human urinary bladder Kir6.2 channel containing SUR2B in Ltk cells by FLIPR assay. The class given is functional, cell-based. The method, boiled down:
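Ltk- cells stably transfected with the Kir6.2/SUR2B exon 17- splice variant. Membrane potential was followed with DiBAC dye in a 96-well cell-based kinetic fluorescence (FLIPR) assay. The highest concentration tested was 10 µM. Each compound's maximal fluorescence response was expressed as % of the response to the reference opener.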

Sulfonylurea receptor 2, Kir6.2, sequence (Q14654 whole entry, canonical isoform): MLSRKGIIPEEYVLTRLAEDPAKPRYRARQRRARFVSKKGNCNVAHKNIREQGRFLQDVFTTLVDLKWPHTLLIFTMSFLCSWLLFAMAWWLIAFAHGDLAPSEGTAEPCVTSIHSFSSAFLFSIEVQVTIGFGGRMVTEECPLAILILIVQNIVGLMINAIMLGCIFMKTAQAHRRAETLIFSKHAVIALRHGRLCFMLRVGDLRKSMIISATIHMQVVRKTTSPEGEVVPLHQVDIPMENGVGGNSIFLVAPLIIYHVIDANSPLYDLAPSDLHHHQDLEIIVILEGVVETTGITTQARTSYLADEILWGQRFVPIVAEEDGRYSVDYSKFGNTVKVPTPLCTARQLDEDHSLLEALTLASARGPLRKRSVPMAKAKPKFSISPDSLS
Sulfonylurea receptor 2, Kir6.2, sequence (O60706 whole entry, canonical isoform): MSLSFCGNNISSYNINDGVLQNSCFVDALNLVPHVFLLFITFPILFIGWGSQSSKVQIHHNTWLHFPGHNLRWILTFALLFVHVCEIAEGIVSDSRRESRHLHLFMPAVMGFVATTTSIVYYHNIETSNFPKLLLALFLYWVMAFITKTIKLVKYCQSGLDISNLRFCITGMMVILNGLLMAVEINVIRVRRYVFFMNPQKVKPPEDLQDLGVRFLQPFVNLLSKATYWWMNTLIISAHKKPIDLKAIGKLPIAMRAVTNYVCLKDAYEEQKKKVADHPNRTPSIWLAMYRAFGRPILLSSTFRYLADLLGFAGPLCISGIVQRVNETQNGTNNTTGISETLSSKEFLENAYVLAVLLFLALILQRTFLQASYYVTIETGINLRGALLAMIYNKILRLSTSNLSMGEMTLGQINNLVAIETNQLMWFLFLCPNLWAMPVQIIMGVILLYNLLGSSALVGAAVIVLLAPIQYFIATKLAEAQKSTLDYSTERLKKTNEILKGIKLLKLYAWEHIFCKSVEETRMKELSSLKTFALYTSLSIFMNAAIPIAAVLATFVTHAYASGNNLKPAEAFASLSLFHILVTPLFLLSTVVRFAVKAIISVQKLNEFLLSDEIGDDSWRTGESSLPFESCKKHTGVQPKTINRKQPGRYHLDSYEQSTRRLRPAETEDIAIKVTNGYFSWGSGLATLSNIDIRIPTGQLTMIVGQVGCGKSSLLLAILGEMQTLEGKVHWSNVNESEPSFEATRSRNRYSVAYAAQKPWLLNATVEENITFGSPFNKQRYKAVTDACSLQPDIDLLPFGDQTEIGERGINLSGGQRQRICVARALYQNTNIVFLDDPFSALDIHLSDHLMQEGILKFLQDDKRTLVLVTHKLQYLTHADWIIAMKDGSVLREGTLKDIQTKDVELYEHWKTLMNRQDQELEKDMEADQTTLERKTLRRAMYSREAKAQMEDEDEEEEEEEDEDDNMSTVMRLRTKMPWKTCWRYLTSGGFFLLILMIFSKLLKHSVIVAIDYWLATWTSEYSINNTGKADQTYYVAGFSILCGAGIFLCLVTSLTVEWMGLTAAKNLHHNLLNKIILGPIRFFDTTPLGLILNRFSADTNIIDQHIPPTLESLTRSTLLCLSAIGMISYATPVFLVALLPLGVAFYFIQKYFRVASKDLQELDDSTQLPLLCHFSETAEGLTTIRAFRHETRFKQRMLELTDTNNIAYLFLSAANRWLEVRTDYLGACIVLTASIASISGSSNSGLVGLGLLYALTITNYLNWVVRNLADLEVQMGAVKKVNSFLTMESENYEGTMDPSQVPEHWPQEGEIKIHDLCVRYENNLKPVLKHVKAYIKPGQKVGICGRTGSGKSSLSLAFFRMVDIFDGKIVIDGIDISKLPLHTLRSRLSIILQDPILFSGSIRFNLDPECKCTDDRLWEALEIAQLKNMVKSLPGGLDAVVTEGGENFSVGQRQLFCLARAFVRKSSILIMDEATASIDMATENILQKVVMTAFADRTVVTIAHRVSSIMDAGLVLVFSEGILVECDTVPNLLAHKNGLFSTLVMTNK

`CC[C@@H]1OCC(O)=C2C1=NC1=C(C(=O)COC1)[C@H]2c1ccc(F)c(Br)c1` (stereo in doubt; 70a) gave an EC50 of 166 nM.

Regarding `COC[C@H]1OC(O)=C2C1=NC1=C(C(=O)COC1)[C@H]2c1ccc(F)c(Br)c1` (racemic), the response was half-maximal at 22.9 nM (EC50).

As to `CC[C@H]1OCC(O)=C2C1=NC1=C(C(=O)COC1)[C@H]2c1ccc(F)c(Br)c1` (racemic), a half-maximal response (EC50) required 186 nM.

`COC[C@H]1OC(O)=C2C1=NC1=C(C(=O)COC1)[C@H]2c1ccc(F)c(Br)c1` (stereo in doubt; 25a) showed an EC50 of 479 nM.

Compound `C[C@@H]1OCC2=C(C1=O)[C@H](c1ccc(F)c(Br)c1)C1=C(O)OCC1=N2` (racemic) had an EC50 of 457 nM.

`CCC[C@H]1OC(O)=C2C1=NC1=C(C(=O)COC1)[C@H]2c1ccc(Cl)c(Cl)c1` (stereo in doubt; 42b): a half-maximal response (EC50) required 2000 nM.

`CCC[C@H]1OC(O)=C2C1=NC1=C(C(=O)COC1)[C@H]2c1ccc(C)c(Br)c1` (racemic) had an EC50 of 398 nM.

Turning to `CCC[C@H]1OC(O)=C2C1=NC1=C(C(=O)COC1)[C@H]2c1ccc(Cl)c(Cl)c1` (stereo in doubt; 42a), the EC50 was 1320 nM.

Take `C[C@@H]1OCC2=C(C1=O)[C@H](c1ccc(F)c(Br)c1)C1=C(O)OCC1=N2` (stereo in doubt; 8b): the EC50 is 295 nM.

In the case of `CC[C@@H]1OCC(O)=C2C1=NC1=C(C(=O)COC1)[C@H]2c1ccc(F)c(Br)c1` (racemic), the EC50 is 14.1 nM.

In the case of `CCC[C@H]1OC(O)=C2C1=NC1=C(C(=O)COC1)[C@H]2c1ccc(Cl)c(Cl)c1` (racemic), the EC50 was 603 nM.

`CCC[C@H]1OC(O)=C2C1=NC1=C(C(=O)COC1)[C@H]2c1ccc(F)c(I)c1` (racemic) showed an EC50 of 75.9 nM.

Turning to `CC[C@H]1OCC(O)=C2C1=NC1=C(C(=O)COC1)[C@H]2c1ccc(F)c(Cl)c1` (racemic), the EC50 was 457 nM.

`CC[C@H]1OCC(O)=C2C1=NC1=C(C(=O)COC1)[C@H]2c1ccc(C)c(Br)c1` (racemic) gave a half-maximal effective concentration (EC50) of 1580 nM.

The compound `CC[C@H]1OCC(O)=C2C1=NC1=C(C(=O)COC1)[C@H]2c1ccc(Cl)c(Br)c1` (stereo in doubt; 75a) showed a half-maximal effective concentration (EC50) of 759 nM.

`CCC[C@@H]1OC(O)=C2C1=NC1=C(C(=O)COC1)[C@H]2c1ccc(F)c(Br)c1` (racemic) showed an EC50 of 5.13 nM.

`CC[C@H]1OCC(O)=C2C1=NC1=C(C(=O)COC1)[C@H]2c1ccc(Cl)c(Cl)c1` (racemic): the EC50 is 105 nM.

With `CCCCC[C@@H]1OC(O)=C2C1=NC1=C(C(=O)COC1)[C@H]2c1ccc(F)c(Br)c1` (relative stereo), the EC50 was over 10000 nM.

Compound `CCC[C@@H]1OC(O)=C2C1=NC1=C(C(=O)COC1)[C@H]2c1ccc(F)c(Br)c1` (stereo in doubt; 22a) showed a half-maximal effective concentration (EC50) of 1 nM.

`O=C1COCC2=C1C(c1ccc(F)c(Br)c1)C1=C(O)C3(CCCC3)OCC1=N2` (configuration not stated) gave a concentration for a half-maximal effect (EC50) of over 10000 nM.

In the case of `CC[C@@H]1C2=C(C(=O)N1C)[C@H](c1ccc(F)c(Br)c1)C1=C(O)COCC1=N2` (relative stereo), the EC50 is over 10000 nM.

In the case of `CC[C@H]1OCC(O)=C2C1=NC1=C(C(=O)COC1)[C@H]2c1ccc(Cl)c(Cl)c1` (stereo in doubt; 74a), a half-maximal effect (EC50) was put at 468 nM.

The compound `CCC[C@@H]1OC(O)=C2C1=NC1=C(C(=O)COC1)[C@H]2c1ccc(F)c(Br)c1` (stereo in doubt; 22b) gave an EC50 of 3.72 nM.

On to `CC[C@H]1OCC(O)=C2C1=NC1=C(C(=O)COC1)[C@H]2c1ccc(Cl)c(Br)c1` (racemic), for which it took 1620 nM to reach a half-maximal effect (EC50).

On to `CC[C@H]1OCC(O)=C2C1=NC1=C(C(=O)COC1)[C@H]2c1ccc(F)c(Br)c1` (stereo in doubt; 71b), for which the EC50 was over 10000 nM.

Turning to `CCC[C@H]1OC(O)=C2C1=NC1=C(C(=O)COC1)[C@H]2c1ccc(Br)c(Cl)c1` (stereo in doubt; 44b), the concentration giving a half-maximal response (EC50) is 437 nM.

With `CC[C@H]1OCC(O)=C2C1=NC1=C(C(=O)COC1)[C@H]2c1ccc(C)c(Br)c1` (stereo in doubt; 78a), the concentration for a half-maximal effect (EC50) was 724 nM.

For orientation: EC50 means the concentration at which the effect is half-maximal.
